Laboratory results from ChEMBL document CHEMBL1921722, “In vitro and in vivo evaluation of select kahalalide F analogs with antitumor and antifungal activities” (Bioorg Med Chem, 2011).
Activity calls are given as the source filed them.

Columns and labels:
SN12C = experiment: Cytotoxicity against human SN12C cells assessed as cell growth at 80 nM by sulforhodamine B assay relative to control; type: functional; details: read-out: Activity
MCF7 [1] = experiment: Cytotoxicity against human MCF7 cells assessed as cell growth at 8 uM by sulforhodamine B assay relative to control; type: functional; details: read-out: Activity
RXF 393 = experiment: Cytotoxicity against human RXF393 cells assessed as cell growth at 8 nM by sulforhodamine B assay relative to control; type: functional; details: read-out: Activity
SK-MEL-2 = experiment: Cytotoxicity against human SK-MEL-2 cells assessed as cell growth at 8 nM by sulforhodamine B assay relative to control; type: functional; details: read-out: Activity
BT-549 = experiment: Cytotoxicity against human BT549 cells by sulforhodamine B assay; type: functional; details: for TGI: read-out: pTGI (converted)
How it was run: (§1)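 Run at NCI in the DTP 60-cell-line human tumor panel by standard procedure. Compounds were first screened at a single concentration, then tested at five tenfold-spaced concentrations. GI50 is the concentration reducing treated-cell growth to half that of untreated controls; TGI is the concentration completely halting growth.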

HCT-15 = experiment: Cytotoxicity against human HCT15 cells assessed as cell growth at 80 nM by sulforhodamine B assay relative to control; type: functional; details: read-out: Activity
SK-MEL-5 = experiment: Cytotoxicity against human SK-MEL-5 cells assessed as cell growth at 8 uM by sulforhodamine B assay relative to control; type: functional; details: read-out: Activity
COLO 205 = experiment: Cytotoxicity against human COLO205 cells assessed as cell growth at 80 uM by sulforhodamine B assay relative to control; type: functional; details: read-out: Activity; how it was run: as §1
Mus musculus [2] = experiment: Acute toxicity in athymic nude mouse assessed as mortality at 25 mg/kg, […]; type: organism-based; set-up: dose 25 mg/kg, route intraperitoneal; details: in vivo, ip, 576 h
K562 [3] = experiment: Cytotoxicity against human K562 cells by sulforhodamine B assay; type: functional; details: for CC50: read-out: pLC50 (the source's name) (converted); for TGI: read-out: pTGI (converted)
How it was run: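 NCI Developmental Therapeutics Program 60-cell-line human tumor panel screen, run at NCI. A single-concentration pre-screen was followed by a five-concentration dose-response in 10-fold steps. GI50 is the concentration that reduces growth of treated cells to half that of untreated control cells. TGI is the concentration that completely halts growth.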

K562 [4] = experiment: Cytotoxicity against human K562 cells assessed as cell growth at 8 uM by sulforhodamine B assay relative to control; type: functional; details: read-out: Activity
EKVX = experiment: Cytotoxicity against human EKVX cells assessed as cell growth at 80 nM by sulforhodamine B assay relative to control; type: functional; details: read-out: Activity
M14 [5] = experiment: Cytotoxicity against human M14 cells assessed as cell growth at 8 uM by sulforhodamine B assay relative to control; type: functional; details: read-out: Activity
K562 [6] = experiment: Cytotoxicity against human K562 cells assessed as cell growth at 800 nM by sulforhodamine B assay relative to control; type: functional; details: read-out: Activity
HOP-92 = experiment: Cytotoxicity against human HOP92 cells assessed as cell growth at 80 uM by sulforhodamine B assay relative to control; type: functional; details: read-out: Activity
KM12 [7] = experiment: Cytotoxicity against human KM12 cells assessed as cell growth at 80 uM by sulforhodamine B assay relative to control; type: functional; details: read-out: Activity
786-0 = experiment: Cytotoxicity against human 786-0 cells assessed as cell growth at 800 nM by sulforhodamine B assay relative to control; type: functional; details: read-out: Activity; how it was run: as §1
SK-OV-3 = experiment: Cytotoxicity against human SKOV3 cells assessed as cell growth at 80 nM by sulforhodamine B assay relative to control; type: functional; details: read-out: Activity
KM12 [8] = experiment: Cytotoxicity against human KM12 cells assessed as cell growth at 800 nM by sulforhodamine B assay relative to control; type: functional; details: read-out: Activity
M14 [9] = experiment: Cytotoxicity against human M14 cells assessed as cell growth at 800 nM by sulforhodamine B assay relative to control; type: functional; details: read-out: Activity
MDA-MB-231 = experiment: Antitumor activity against human MDA-MB-231 cells xenografted in mouse assessed as tumor cell killing at 4.7 mg/kg, ip qd for 4 days by MTT assay; type: functional, organism-based; set-up: dose 4.7 mg/kg
How it was run: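 Hollow-fiber assay in mice. Tumor lines were grown in RPMI-1640 with 10% FBS and 2 mM glutamine. Cells at 2 × 10^6 cells/ml were loaded into 1 mm PVDF fibers (500,000 Da cutoff), heat-sealed at 2 cm and held 24–48 h at 37 °C, 5% CO2 before implantation. Compound was given IP. Fibers were collected the day after the fourth treatment for MTT (OD 540 nm, group means). A ≥50% cut in percent net growth versus vehicle counted as positive.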

NCI-H522 = experiment: Cytotoxicity against human NCI-H522 cells assessed as cell growth at 800 nM by sulforhodamine B assay relative to control; type: functional; details: read-out: Activity
MCF7 [10] = experiment: Cytotoxicity against human MCF7 cells assessed as cell growth at 80 uM by sulforhodamine B assay relative to control; type: functional; details: read-out: Activity
RPMI-8226 [11] = experiment: Cytotoxicity against human RPMI8226 cells assessed as cell growth at 800 nM by sulforhodamine B assay relative to control; type: functional; details: read-out: Activity
ACHN = experiment: Cytotoxicity against human ACHN cells by sulforhodamine B assay; type: functional; how it was run: as §1
HT-29 = experiment: Cytotoxicity against human HT-29 cells assessed as cell growth at 800 nM by sulforhodamine B assay relative to control; type: functional; details: read-out: Activity
NCI-H322M [12] = experiment: Cytotoxicity against human NCI-H322M cells assessed as cell growth at 80 nM by sulforhodamine B assay relative to control; type: functional; details: read-out: Activity
U-251 = experiment: Cytotoxicity against human U251 cells assessed as cell growth at 8 uM by sulforhodamine B assay relative to control; type: functional; details: read-out: Activity
HCC 2998 = experiment: Cytotoxicity against human HCC2998 cells assessed as cell growth at 8 uM by sulforhodamine B assay relative to control; type: functional; details: read-out: Activity
RPMI-8226 [13] = experiment: Cytotoxicity against human RPMI8226 cells assessed as cell growth at 8 uM by sulforhodamine B assay relative to control; type: functional; details: read-out: Activity
UO-31 = experiment: Cytotoxicity against human UO31 cells assessed as cell growth at 8 nM by sulforhodamine B assay relative to control; type: functional; details: read-out: Activity
TK-10 [14] = experiment: Cytotoxicity against human TK10 cells assessed as cell growth at 80 uM by sulforhodamine B assay relative to control; type: functional; details: read-out: Activity
NCI-H322M [15] = experiment: Cytotoxicity against human NCI-H322M cells assessed as cell growth at 80 uM by sulforhodamine B assay relative to control; type: functional; details: read-out: Activity
TK-10 [16] = experiment: Cytotoxicity against human TK10 cells assessed as cell growth at 8 uM by sulforhodamine B assay relative to control; type: functional; details: read-out: Activity
T47D = experiment: Cytotoxicity against human T47D cells assessed as cell growth at 8 uM by sulforhodamine B assay relative to control; type: functional; details: read-out: Activity
Mus musculus [17] = experiment: Acute toxicity in athymic nude mouse assessed as mortality at 200 mg/kg, […] after 19 days; type: organism-based; set-up: dose 200 mg/kg, route intraperitoneal; details: in vivo, ip, 456 h
PC-3 = experiment: Cytotoxicity against human PC3 cells assessed as cell growth at 80 nM by sulforhodamine B assay relative to control; type: functional; details: read-out: Activity
NCI-H460 = experiment: Cytotoxicity against human NCI-H460 cells assessed as cell growth at 8 nM by sulforhodamine B assay relative to control; type: functional; details: read-out: Activity
SK-MEL-28 = experiment: Cytotoxicity against human SK-MEL-28 cells assessed as cell growth at 800 nM by sulforhodamine B assay relative to control; type: functional; details: read-out: Activity

C/C=C1\NC(=O)[C@H](Cc2ccccc2)NC(=O)[C@@H](C(C)C)NC(=O)[C@@H]([C@@H](C)CC)NC(=O)[C@H](NC(=O)[C@H](NC(=O)[C@H](CCCNCc2ccc(F)c(C)c2)NC(=O)[C@H]2CCCN2C(=O)[C@H](NC(=O)[C@@H](NC(=O)[C@@H](NC(=O)[C@H](NC(=O)CCCC(C)C)C(C)C)[C@@H](C)O)C(C)C)C(C)C)[C@@H](C)CC)[C@@H](C)OC(=O)[C@H](C(C)C)NC1=O
growth at 0.08 µM (SN12C): 94%
growth at 8 µM (MCF7 [1]): -53%
growth at 0.008 µM (RXF 393): 103%
growth at 0.008 µM (SK-MEL-2): 98%
GI50 (BT-549): 1.23 µM
LC50 (BT-549): 4.57 µM
TGI (BT-549): 2.34 µM
growth at 0.08 µM (HCT-15): 103%
growth at 8 µM (SK-MEL-5): -100%
growth at 80 µM (COLO 205): 33%
Activity (Mus musculus [2]): Toxic
GI50 (K562 [3]): 1.82 µM
CC50 (K562 [3]): > 75.9 µM
TGI (K562 [3]): 3.89 µM
growth at 8 µM (K562 [4]): -43%
growth at 0.08 µM (EKVX): 97%
growth at 8 µM (M14 [5]): -99%
growth at 0.8 µM (K562 [6]): 107%
growth at 80 µM (HOP-92): -91%
growth at 80 µM (KM12 [7]): -36%
growth at 0.8 µM (786-0): 96%
growth at 0.08 µM (SK-OV-3): 105%
growth at 0.8 µM (KM12 [8]): -55%
growth at 0.8 µM (M14 [9]): 101%
Activity (MDA-MB-231): inactive
growth at 0.8 µM (NCI-H522): 105%
growth at 80 µM (MCF7 [10]): 3%
growth at 0.8 µM (RPMI-8226 [11]): 59%
LC50 (ACHN): 4.07 µM
GI50 (ACHN; read-out: GI50): 1.12 µM
TGI (ACHN; read-out: TGI): 2.14 µM
GI50 (ACHN; read-out: pGI50 (converted)): 1.12 µM
TGI (ACHN; read-out: pTGI (converted)): 2.14 µM
growth at 0.8 µM (HT-29): -52%
growth at 0.08 µM (NCI-H322M [12]): 95%
growth at 8 µM (U-251): -96%
growth at 8 µM (HCC 2998): -87%
growth at 8 µM (RPMI-8226 [13]): -64%
growth at 0.008 µM (UO-31): 100%
growth at 80 µM (TK-10 [14]): -9%
growth at 80 µM (NCI-H322M [15]): -94%
growth at 8 µM (TK-10 [16]): -71%
growth at 8 µM (T47D): -61%
Activity (Mus musculus [17]): Non-toxic
growth at 0.08 µM (PC-3): 104%
growth at 0.008 µM (NCI-H460): 104%
growth at 0.8 µM (SK-MEL-28): 75%

C/C=C1\NC(=O)[C@H](Cc2ccccc2)NC(=O)[C@@H](C(C)C)NC(=O)[C@@H]([C@@H](C)CC)NC(=O)[C@H](NC(=O)[C@H](NC(=O)[C@H](CCCNCc2ccc(N3CCOCC3)cc2)NC(=O)[C@H]2CCCN2C(=O)[C@H](NC(=O)[C@@H](NC(=O)[C@@H](NC(=O)[C@H](NC(=O)CCCC(C)C)C(C)C)[C@@H](C)O)C(C)C)C(C)C)[C@@H](C)CC)[C@@H](C)OC(=O)[C@H](C(C)C)NC1=O
growth at 0.08 µM (SN12C): 91%
growth at 8 µM (MCF7 [1]): -53%
growth at 0.008 µM (RXF 393): 111%
growth at 0.008 µM (SK-MEL-2): 105%
GI50 (BT-549): 1.35 µM
TGI (BT-549): 2.82 µM
growth at 0.08 µM (HCT-15): 107%
growth at 8 µM (SK-MEL-5): -100%
growth at 80 µM (COLO 205): 13%
Activity (Mus musculus [2]): Toxic
GI50 (K562 [3]): 4.79 µM
CC50 (K562 [3]): > 75.9 µM
TGI (K562 [3]): 22.9 µM
growth at 8 µM (K562 [4]): 37%
growth at 0.08 µM (EKVX): 98%
growth at 8 µM (M14 [5]): -89%
growth at 0.8 µM (K562 [6]): 102%
growth at 80 µM (HOP-92): -62%
growth at 80 µM (KM12 [7]): 9%
growth at 0.8 µM (786-0): 101%
growth at 0.08 µM (SK-OV-3): 101%
growth at 0.8 µM (KM12 [8]): -15%
growth at 0.8 µM (M14 [9]): 102%
Activity (MDA-MB-231): inactive
growth at 0.8 µM (NCI-H522): 101%
growth at 80 µM (MCF7 [10]): 6%
growth at 0.8 µM (RPMI-8226 [11]): 76%
LC50 (ACHN): 4.79 µM
GI50 (ACHN; read-out: GI50): 1.27 µM
TGI (ACHN; read-out: TGI): 2.47 µM
GI50 (ACHN; read-out: pGI50 (converted)): 1.26 µM
TGI (ACHN; read-out: pTGI (converted)): 2.45 µM
growth at 0.8 µM (HT-29): 3%
growth at 0.08 µM (NCI-H322M [12]): 92%
growth at 8 µM (U-251): -98%
growth at 8 µM (HCC 2998): -81%
growth at 8 µM (RPMI-8226 [13]): -68%
growth at 0.008 µM (UO-31): 101%
growth at 80 µM (TK-10 [14]): -56%
growth at 80 µM (NCI-H322M [15]): -18%
growth at 8 µM (TK-10 [16]): -77%
growth at 8 µM (T47D): -63%
Activity (Mus musculus [17]): Toxic
growth at 0.08 µM (PC-3): 97%
growth at 0.008 µM (NCI-H460): 99%
growth at 0.8 µM (SK-MEL-28): 98%
